In ChEMBL document CHEMBL1145855, “Computer-aided selection of potential antihypertensive compounds with dual mechanism of action” (J Med Chem, 2003):

Columns and labels:
[1] = molecular target: Angiotensin-converting enzyme (Bos taurus) (UniProt P12820); assay: Inhibitory activity of compound at 1*10e-4 M against Angiotensin I converting enzyme (ACE) from bovine kidney
Neprilysin [2] = molecular target: T1, Neprilysin (Rattus norvegicus, UniProt P07861); assay: Inhibitory activity against neutral endopeptidase (NEP) from rat cortex brain membrane
T1 sequence (P07861 whole entry): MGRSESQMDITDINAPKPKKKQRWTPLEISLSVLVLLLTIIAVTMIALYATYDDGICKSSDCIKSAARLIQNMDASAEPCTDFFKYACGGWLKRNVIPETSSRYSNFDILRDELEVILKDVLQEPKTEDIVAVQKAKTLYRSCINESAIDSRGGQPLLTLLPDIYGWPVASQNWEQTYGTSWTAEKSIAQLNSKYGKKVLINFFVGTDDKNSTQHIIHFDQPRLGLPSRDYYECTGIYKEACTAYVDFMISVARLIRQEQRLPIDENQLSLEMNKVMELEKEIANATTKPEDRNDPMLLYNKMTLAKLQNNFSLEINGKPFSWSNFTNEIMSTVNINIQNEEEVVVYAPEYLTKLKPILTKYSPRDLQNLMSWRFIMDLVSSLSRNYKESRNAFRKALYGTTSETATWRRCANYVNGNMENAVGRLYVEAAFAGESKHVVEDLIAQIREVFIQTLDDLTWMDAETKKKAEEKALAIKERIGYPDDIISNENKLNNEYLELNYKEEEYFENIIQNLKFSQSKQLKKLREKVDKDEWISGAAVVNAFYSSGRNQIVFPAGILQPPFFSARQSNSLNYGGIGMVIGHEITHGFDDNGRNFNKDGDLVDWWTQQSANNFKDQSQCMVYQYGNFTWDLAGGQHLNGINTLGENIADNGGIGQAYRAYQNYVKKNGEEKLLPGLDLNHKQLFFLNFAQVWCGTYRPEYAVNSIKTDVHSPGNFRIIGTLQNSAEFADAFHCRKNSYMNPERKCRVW
In short: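 Rat cortex brain membrane suspension in 50 mM Tris-HCl pH 7.5, with six to eight inhibitor concentrations (10^-2 to 10^-6 M). Preincubated 20 min at 37 °C, then Suc-Ala-Ala-Phe-MCA (20 µM final) added for 120-180 min at 37 °C; stopped with pH 4.0 acetate. Released 4-methylcoumarinyl-7-amine read at Ex 383/Em 455 nm; % inhibition versus control; IC50.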

[3] = molecular target: Angiotensin-converting enzyme (Homo sapiens, UniProt P12821); assay: Inhibitory activity against Angiotensin I converting enzyme (ACE) from human blood serum
Chain of Angiotensin-converting enzyme (Homo sapiens, UniProt P12821) (P12821 whole entry): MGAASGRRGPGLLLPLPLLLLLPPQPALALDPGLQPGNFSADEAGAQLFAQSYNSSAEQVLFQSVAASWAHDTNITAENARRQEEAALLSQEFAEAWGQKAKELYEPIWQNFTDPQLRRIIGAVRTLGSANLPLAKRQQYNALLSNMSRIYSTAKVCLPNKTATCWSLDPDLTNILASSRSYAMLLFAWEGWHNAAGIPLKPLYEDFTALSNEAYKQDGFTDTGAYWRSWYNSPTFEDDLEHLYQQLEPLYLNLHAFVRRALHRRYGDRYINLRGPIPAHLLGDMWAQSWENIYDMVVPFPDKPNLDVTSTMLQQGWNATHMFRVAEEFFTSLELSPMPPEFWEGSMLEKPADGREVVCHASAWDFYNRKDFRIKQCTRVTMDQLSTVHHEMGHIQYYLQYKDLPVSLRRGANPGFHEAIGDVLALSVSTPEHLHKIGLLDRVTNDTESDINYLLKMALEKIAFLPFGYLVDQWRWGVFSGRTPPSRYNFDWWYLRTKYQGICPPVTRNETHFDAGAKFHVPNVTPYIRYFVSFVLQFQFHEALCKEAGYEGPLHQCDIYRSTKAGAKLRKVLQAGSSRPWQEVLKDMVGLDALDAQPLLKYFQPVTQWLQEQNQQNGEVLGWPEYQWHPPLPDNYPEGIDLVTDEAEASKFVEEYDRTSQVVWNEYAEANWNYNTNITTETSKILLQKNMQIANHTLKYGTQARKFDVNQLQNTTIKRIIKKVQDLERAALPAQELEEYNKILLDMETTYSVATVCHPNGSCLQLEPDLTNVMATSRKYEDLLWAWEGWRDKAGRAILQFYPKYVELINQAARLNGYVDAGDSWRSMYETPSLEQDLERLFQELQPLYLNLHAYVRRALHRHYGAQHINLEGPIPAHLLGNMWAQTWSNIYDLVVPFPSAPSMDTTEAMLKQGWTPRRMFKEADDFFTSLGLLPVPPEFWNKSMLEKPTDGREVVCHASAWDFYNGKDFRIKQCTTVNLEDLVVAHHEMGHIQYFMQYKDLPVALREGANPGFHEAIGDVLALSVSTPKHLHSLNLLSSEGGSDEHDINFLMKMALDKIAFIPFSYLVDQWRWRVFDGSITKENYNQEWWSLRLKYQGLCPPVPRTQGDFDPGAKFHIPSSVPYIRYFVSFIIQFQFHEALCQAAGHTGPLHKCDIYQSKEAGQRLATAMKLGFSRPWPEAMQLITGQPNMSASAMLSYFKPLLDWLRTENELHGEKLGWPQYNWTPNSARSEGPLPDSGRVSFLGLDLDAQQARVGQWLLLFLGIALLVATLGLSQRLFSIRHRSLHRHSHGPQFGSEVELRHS

[4] = molecular target: T2, Angiotensin-converting enzyme (Rattus norvegicus, UniProt P47820); assay: Inhibitory activity against Angiotensin I converting enzyme (ACE) from rat cortex brain membrane
T2 sequence (P47820 whole entry): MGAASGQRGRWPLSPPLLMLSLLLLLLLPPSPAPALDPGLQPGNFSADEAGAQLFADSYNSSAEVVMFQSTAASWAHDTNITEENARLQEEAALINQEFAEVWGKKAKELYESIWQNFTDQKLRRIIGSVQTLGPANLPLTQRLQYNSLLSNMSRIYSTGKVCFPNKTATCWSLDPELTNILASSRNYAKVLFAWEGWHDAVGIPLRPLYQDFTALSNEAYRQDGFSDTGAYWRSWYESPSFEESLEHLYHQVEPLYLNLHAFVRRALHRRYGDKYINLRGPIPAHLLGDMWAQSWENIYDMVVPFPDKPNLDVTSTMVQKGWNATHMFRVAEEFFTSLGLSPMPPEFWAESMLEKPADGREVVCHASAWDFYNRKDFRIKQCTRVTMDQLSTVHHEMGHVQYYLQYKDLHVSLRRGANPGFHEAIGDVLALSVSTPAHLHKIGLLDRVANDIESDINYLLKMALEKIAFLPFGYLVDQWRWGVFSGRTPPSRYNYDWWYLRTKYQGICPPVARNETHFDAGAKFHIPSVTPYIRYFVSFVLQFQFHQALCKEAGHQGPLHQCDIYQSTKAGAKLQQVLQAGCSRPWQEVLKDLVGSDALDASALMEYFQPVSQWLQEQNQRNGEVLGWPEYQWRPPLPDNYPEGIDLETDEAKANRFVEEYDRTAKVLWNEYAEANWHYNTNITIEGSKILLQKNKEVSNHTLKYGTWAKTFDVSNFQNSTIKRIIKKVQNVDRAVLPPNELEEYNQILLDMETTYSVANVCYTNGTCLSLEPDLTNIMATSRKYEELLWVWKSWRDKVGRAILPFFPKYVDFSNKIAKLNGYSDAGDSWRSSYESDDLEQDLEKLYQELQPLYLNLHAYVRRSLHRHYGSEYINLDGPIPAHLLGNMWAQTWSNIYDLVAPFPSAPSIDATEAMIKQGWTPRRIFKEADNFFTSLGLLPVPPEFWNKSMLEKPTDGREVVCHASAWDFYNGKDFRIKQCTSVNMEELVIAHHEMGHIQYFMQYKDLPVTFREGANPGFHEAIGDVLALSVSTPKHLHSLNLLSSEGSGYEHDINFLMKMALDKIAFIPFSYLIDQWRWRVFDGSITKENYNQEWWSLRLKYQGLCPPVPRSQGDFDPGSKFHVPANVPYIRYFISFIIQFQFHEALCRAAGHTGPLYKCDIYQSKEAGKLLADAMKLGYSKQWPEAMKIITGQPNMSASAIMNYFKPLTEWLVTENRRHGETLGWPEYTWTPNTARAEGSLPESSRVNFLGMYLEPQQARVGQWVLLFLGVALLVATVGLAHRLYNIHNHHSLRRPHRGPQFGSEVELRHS
In short: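 Enzyme source was human serum (diluted 1:5) or rat cortex brain membrane suspension, in 70 mM potassium phosphate pH 8.3 with 300 mM NaCl. Compound (10^-3 to 10^-8 M) preincubated 20 min at 37 °C, then 25 µM Hip-His-Leu added for 120 min; stopped with NaOH.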

Neprilysin [5] = molecular target: Neprilysin (Homo sapiens, UniProt P08473); assay: Inhibitory activity against neutral endopeptidase (NEP) from human blood serum
Chain of Neprilysin (Homo sapiens, UniProt P08473) (P08473 whole entry): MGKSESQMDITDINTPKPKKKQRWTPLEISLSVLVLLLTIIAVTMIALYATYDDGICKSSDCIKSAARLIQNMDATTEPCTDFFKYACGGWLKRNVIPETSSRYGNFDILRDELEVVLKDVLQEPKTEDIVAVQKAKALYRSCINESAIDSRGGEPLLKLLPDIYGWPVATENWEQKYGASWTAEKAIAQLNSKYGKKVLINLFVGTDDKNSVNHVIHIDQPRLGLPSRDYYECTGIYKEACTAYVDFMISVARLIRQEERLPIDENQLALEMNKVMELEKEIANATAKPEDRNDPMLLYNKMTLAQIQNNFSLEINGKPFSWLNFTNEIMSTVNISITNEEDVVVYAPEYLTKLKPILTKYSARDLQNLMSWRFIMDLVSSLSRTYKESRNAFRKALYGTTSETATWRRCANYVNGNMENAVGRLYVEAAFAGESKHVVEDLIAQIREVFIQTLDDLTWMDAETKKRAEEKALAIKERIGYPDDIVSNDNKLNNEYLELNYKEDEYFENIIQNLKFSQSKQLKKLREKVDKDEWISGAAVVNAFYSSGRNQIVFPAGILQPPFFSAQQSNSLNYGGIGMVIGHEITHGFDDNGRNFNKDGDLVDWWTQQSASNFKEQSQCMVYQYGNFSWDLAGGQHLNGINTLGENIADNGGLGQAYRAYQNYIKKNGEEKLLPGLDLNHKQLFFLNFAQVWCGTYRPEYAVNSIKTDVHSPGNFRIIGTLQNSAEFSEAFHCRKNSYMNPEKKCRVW
In short: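 Human serum (diluted 1:5) as enzyme source, with the test compound at six to eight concentrations from 10^-2 to 10^-6 M, in 50 mM Tris-HCl pH 7.5. Preincubated 20 min at 37 °C. Suc-Ala-Ala-Phe-MCA added (20 µM final) and incubated 120-180 min at 37 °C. Stopped with 20 mM sodium acetate pH 4.0. Released 4-methylcoumarinyl-7-amine read at Ex 383/Em 455 nm. Percent inhibition taken against the no-inhibitor control; IC50 derived.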

Chain of Angiotensin-converting enzyme (Bos taurus) (P12820 whole entry, looked up): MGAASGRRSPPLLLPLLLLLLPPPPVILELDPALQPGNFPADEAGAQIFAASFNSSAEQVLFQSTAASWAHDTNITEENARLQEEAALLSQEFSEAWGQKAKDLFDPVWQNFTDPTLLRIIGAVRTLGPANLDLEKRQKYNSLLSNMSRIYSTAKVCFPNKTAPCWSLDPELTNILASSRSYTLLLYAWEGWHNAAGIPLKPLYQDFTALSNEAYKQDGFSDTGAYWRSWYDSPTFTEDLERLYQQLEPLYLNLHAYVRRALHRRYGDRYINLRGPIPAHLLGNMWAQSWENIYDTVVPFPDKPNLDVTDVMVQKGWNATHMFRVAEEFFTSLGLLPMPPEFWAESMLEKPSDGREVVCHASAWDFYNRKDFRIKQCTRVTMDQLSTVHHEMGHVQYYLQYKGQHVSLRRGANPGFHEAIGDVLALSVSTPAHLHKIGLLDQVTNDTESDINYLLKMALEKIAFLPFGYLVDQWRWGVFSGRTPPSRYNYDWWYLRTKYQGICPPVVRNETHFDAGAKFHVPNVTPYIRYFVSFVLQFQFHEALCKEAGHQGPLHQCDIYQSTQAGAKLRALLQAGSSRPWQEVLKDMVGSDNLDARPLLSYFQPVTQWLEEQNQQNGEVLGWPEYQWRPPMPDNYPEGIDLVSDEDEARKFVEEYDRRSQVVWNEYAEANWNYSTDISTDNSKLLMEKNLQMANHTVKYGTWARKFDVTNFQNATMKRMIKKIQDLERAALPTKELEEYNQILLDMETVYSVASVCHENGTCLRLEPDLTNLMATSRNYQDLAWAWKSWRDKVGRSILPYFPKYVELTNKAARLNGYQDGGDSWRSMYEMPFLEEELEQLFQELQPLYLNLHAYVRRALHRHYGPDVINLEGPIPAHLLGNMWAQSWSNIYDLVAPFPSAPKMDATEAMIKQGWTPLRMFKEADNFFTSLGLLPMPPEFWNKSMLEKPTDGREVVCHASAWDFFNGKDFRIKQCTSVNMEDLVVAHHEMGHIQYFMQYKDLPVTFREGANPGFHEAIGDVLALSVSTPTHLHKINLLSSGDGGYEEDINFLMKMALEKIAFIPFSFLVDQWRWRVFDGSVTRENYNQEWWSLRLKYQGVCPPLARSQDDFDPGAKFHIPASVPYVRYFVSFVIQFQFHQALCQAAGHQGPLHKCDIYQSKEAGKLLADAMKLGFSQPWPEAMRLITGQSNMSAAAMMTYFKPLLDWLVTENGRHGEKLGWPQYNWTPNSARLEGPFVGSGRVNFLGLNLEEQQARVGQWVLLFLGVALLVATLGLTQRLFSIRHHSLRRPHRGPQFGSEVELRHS

| SMILES | IC50 (Neprilysin [2]) [µM] | IC50 [3] [µM] | IC50 [4] [µM] | IC50 (Neprilysin [5]) [µM] | inhibition [1] [%] |
| --- | --- | --- | --- | --- | --- |
| O=C(O)CCCNCP(=O)(O)CCc1ccccc1 | 2000 | 100 | 100 | – | 18 |
| CC(C)C[C@H](NP(=O)(O)O[C@@H]1O[C@@H](C)[C@H](O)[C@@H](O)[C@H]1O)C(=O)N[C@@H](Cc1c[nH]c2ccccc12)C(=O)O [PHOSPHORAMIDON] | 0.2 | – | – | 0.1 | – |

Now from value to molecule, other results behind:

| IC50 (Neprilysin [2]) [µM] | IC50 [3] [µM] | IC50 [4] [µM] | IC50 (Neprilysin [5]) [µM] | SMILES | inhibition [1] [%] |
| --- | --- | --- | --- | --- | --- |
| 200 | 2 | 1 | 20 | CC(=O)SCC(C)C(=O)Nc1ccccc1 (configuration not stated) | – |
| 200 | 200 | 100 | 20 | CC(=O)SCC(C)C(=O)NCc1ccccc1 (configuration not stated) | – |
| 2000 | 0.02 | 0.1 | – | CC1CCCC(C(=O)O)N1C(=O)CCS (configuration not stated) | – |
